The target in one experiment is T1, Cathepsin K (Homo sapiens, UniProt P43235).
T1 sequence (P43235 whole entry): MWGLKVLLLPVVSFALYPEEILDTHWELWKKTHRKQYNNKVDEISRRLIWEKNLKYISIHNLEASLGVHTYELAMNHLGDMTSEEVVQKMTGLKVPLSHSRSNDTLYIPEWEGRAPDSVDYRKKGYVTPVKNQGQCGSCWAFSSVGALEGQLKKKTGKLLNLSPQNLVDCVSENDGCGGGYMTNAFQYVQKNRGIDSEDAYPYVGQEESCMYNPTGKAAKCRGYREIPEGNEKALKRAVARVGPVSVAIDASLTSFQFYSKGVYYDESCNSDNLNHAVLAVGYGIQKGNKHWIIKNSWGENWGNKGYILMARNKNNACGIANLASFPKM
The experiment is described as follows: Inhibition of human cathepsin K expressed in Pichia pastoris using Z-Phe-Arg-AMC as substrate after 30 mins by spectromicrofluorimetric method. An outline of the steps:
(§1)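 Enzyme (0.5 nM) preincubated 30 min at 37 °C with inhibitor (0-250 nM) in 0.1 M sodium acetate pH 5.5, 2 mM DTT, 0.01% Brij35. Residual activity on Z-Phe-Arg-AMC at 2.5, 5 and 10 µM, fluorescence ex 350/em 460 nm. IC50 averaged from slopes. Triplicate, repeated three times.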

A further experiment addresses Cathepsin S (Homo sapiens, UniProt P25774). Nature of the experiment: Inhibition of human cathepsin S using Z-LR-AMC as substrate after 30 mins by spectromicrofluorimetric method. Put shortly:
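Cathepsin S (0.5 nM) preincubated 30 min at 37 °C with inhibitor (0-250 nM) in 0.1 M sodium acetate pH 5.5 containing 2 mM DTT and 0.01% Brij35. Residual activity read with Z-LR-AMC at 2.5, 5 and 10 µM, fluorescence ex 350/em 460 nm. IC50 averaged from slopes. Triplicate, repeated three times.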

The target in a further experiment is Procathepsin L (Homo sapiens, UniProt P07711). The experiment is described as follows: Inhibition of human cathepsin L using Z-Phe-Arg-AMC as substrate after 30 mins by spectromicrofluorimetric method. An outline of the steps:
as §1

In the next experiment the target is Cathepsin B (Homo sapiens, UniProt P07858). The experiment is described as follows: Inhibition of human cathepsin B using Z-Phe-Arg-AMC as substrate after 30 mins by spectromicrofluorimetric method. An outline of the steps: as §1

In general, IC50 refers to the concentration that gives 50% inhibition. A high value points to a need for much substance.

Structures are written as SMILES.

Chain of Cathepsin S (P25774 whole entry): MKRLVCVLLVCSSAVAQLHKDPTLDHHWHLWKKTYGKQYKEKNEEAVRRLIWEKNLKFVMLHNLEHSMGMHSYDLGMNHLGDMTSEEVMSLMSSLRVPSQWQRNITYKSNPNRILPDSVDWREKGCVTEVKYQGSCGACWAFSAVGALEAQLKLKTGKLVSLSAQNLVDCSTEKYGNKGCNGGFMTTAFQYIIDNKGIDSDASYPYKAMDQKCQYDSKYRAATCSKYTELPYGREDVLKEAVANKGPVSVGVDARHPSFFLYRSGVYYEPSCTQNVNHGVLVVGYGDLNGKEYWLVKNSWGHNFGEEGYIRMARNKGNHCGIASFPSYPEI
Chain of Procathepsin L (P07711 whole entry): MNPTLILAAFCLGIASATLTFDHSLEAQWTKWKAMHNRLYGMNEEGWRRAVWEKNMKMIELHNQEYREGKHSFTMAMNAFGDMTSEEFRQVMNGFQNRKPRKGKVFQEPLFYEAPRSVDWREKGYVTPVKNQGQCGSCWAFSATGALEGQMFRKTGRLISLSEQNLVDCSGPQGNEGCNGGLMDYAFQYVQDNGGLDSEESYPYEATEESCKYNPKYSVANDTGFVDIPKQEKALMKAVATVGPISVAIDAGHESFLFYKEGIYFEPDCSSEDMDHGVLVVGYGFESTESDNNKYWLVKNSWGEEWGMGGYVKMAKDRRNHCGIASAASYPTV

Regarding `N#Cc1nc(NC[C@H](O)c2ccccc2)nc(NC2CCCCC2)n1`, the IC50 on Cathepsin K stood at 70 nM; against Cathepsin S it was 23 nM.
As for `COc1ccc(Nc2nc(C#N)nc(N3CCNCC3)n2)cc1`, the 50% inhibitory concentration (IC50) on Procathepsin L was 17 nM; on Cathepsin K, 17 nM; on Cathepsin B, 45 nM; on Cathepsin S, 17 nM.
As to `COc1ccc(Nc2nc(C#N)nc(NC3CCCCC3)n2)cc1`, the IC50 amounted to 226 nM on Procathepsin L, 23 nM against Cathepsin K and 136 nM on Cathepsin S.
As to `Cc1cccc(CNc2nc(C#N)nc(NC3CCCCC3)n2)c1`, the results for the IC50 at Cathepsin K and on Cathepsin S were 60 nM and 23 nM, respectively.
For `N#Cc1nc(Nc2ccc(C(F)(F)F)cc2)nc(N2CCNCC2)n1`, in that order: 28 nM and 23 nM.
For `N#Cc1nc(Nc2ccc(C(F)(F)F)cc2)nc(NC2CCCCC2)n1`, in that order: 34 nM and 102 nM.
Take `N#Cc1nc(NC[C@H](O)c2ccccc2)nc(N2CCNCC2)n1`: the IC50 against Procathepsin L is 45 nM; against Cathepsin K, 68 nM; against Cathepsin B, 136 nM; against Cathepsin S, 23 nM.
On to `N#Cc1nc(Nc2cccc([N+](=O)[O-])c2)nc(NC2CCCCC2)n1`, for which the IC50 against Procathepsin L was determined as 23 nM; against Cathepsin K it was 17 nM; on Cathepsin B it was 79 nM; at Cathepsin S it was 28 nM.
With `N#Cc1nc(Nc2ccc([N+](=O)[O-])cc2)nc(NC2CCCCC2)n1`, the IC50 at Procathepsin L worked out at 136 nM; against Cathepsin K it was 17 nM; on Cathepsin S, 90 nM.
`N#Cc1nc(NCCc2ccccc2)nc(NC2CCCCC2)n1`: the IC50 against Cathepsin K was found to be 80 nM; on Cathepsin S it was 23 nM.
Turning to `N#Cc1ccc(Nc2nc(C#N)nc(N3CCNCC3)n2)cc1`, the IC50 at Procathepsin L was 113 nM; against Cathepsin K, 28 nM; at Cathepsin B, 57 nM.
Take `N#Cc1nc(Nc2cccc([N+](=O)[O-])c2)nc(N2CCNCC2)n1`: the concentration for half-maximal inhibition (IC50) was 17 nM at Procathepsin L, 17 nM against Cathepsin K, 34 nM at Cathepsin B and 17 nM against Cathepsin S.
As to `N#Cc1nc(Nc2ccc([N+](=O)[O-])cc2)nc(N2CCNCC2)n1`, the IC50 against Procathepsin L was 17 nM; at Cathepsin K it was 17 nM; against Cathepsin S, 23 nM.
For `Cc1cccc(CNc2nc(C#N)nc(N3CCNCC3)n2)c1`, the IC50 against Cathepsin K turned out to be 23 nM; on Cathepsin B it was 57 nM; on Cathepsin S it was 17 nM.
Consider `N#Cc1ccc(Nc2nc(C#N)nc(NC3CCCCC3)n2)cc1`, for which the IC50 against Cathepsin K stood at 67 nM; at Cathepsin S it was 23 nM.

The values above are taken from ChEMBL document CHEMBL3861957, “Straightforward synthesis of 2,4,6-trisubstituted 1,3,5-triazine compounds targeting cysteine cathepsins K and S” (Eur J Med Chem, 2016).
